What was measured:
Rattus norvegicus [1] = assay: Maximum increase in dP/dt recorded in mmHg/s at the dose 3.0 mg/kg administered intravenously in rat.; type: functional; settings: route intravenous
How it was run: (§1)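 Anesthetized rats, dP/dt50, BP and HR (HR from LVP by pulse counter) recorded continuously. Increasing single bolus doses into jugular vein, 0.5 mL/kg, 10 min apart. Values read 10 min post-injection as steady state, not 1–3 min peak. ED1.5 = dose raising dP/dt50 by 1500 mmHg/s; max = peak rise from control; usually mean of four.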

Felis catus [2] = assay: Effective dose required to produce an increase in dP/dt50, blood pressure by 1500 mmHg/s was determined in cat by intravenous administration; type: functional
How it was run: (§2)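 Cats of either sex on pentobarbitone (45 mg/kg ip, then 0.1 mg/kg × min infusion), ventilated, open chest. Dextran 10 mL/kg iv, then desacetylmepitranolol 0.3 mg/kg iv for β-blockade failure. LVP/HR via Millar tip in left ventricle; BP, dP/dt50. Rising iv bolus doses 10 min apart, read at 10 min. ED1.5 = dose raising dP/dt50 by 1500 mmHg/s; usually mean of four.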

Rattus norvegicus [3] = assay: Effective dose required to produce an increase in dP/dt50, blood pressure by 1500 mmHg/s was determined in rat by intravenous administration; type: functional; how it was run: as §1
Canis familiaris [4] = assay: Effective dose required to produce an increase in dP/dt50, blood pressure by 1500 mmHg/s was determined in dog by intravenous administration; type: functional, Canis lupus familiaris
How it was run: (§3)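 Conscious mongrel dogs (both sexes, 25–30 kg), chronically instrumented via left thoracotomy, used ≥10 days after surgery. Femoral artery BP, Millar tip LV pressure, femoral vein injection. dP/dt taken at LVP 60 mmHg. Increasing iv doses 10 min apart, readings every 10 min. ED1.5 = dose raising dP/dt by 1500 mmHg/s; max = peak rise from control; usually mean of four.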

Canis familiaris [5] = assay: Maximum increase in dP/dt recorded in mmHg/s at the dose 3.0 mg/kg administered intravenously in dog; type: functional, Canis lupus familiaris; design: unit not given here; settings: route intravenous; how it was run: as §3
Felis catus [6] = assay: Maximum increase in dP/dt recorded in mmHg/s at the dose 3.0 mg/kg administered intravenously in cat; type: functional; settings: route intravenous; how it was run: as §2
Felis catus [7] = assay: Maximum increase in dP/dt recorded in mmHg/s at the dose 10.0 mg/kg administered intravenously in cat; type: functional; settings: route intravenous; how it was run: as §2
Rattus norvegicus [8] = assay: Maximum increase in dP/dt recorded in mmHg/s at the dose 10.0 mg/kg administered intravenously in rat.; type: functional; settings: route intravenous; how it was run: as §1
Felis catus [9] = assay: Maximum increase in dP/dt recorded in mmHg/s at the dose 1.0 mg/kg administered intravenously in cat; type: functional; settings: route intravenous; how it was run: as §2
Rattus norvegicus [10] = assay: Maximum increase in dP/dt recorded in mmHg/s at the dose 1.0 mg/kg administered intravenously in rat.; type: functional; settings: route intravenous; how it was run: as §1
Felis catus [11] = assay: Maximum increase in dP/dt recorded in mmHg/s at the dose 0.1 mg/kg administered intravenously in cat; type: functional; settings: route intravenous; how it was run: as §2
Canis familiaris [12] = assay: Maximum increase in dP/dt recorded in mmHg/s at the dose in parentheses administered intravenously in dog; type: functional, Canis lupus familiaris; how it was run: as §3
Canis familiaris [13] = assay: Maximum increase in dP/dt recorded in mmHg/s at the dose 1.0 mg/kg administered intravenously in dog; type: functional, Canis lupus familiaris; settings: route intravenous; how it was run: as §3
Felis catus [14] = assay: Maximum increase in dP/dt recorded in mmHg/s at the dose 0.3 mg/kg administered intravenously in cat; type: functional; settings: route intravenous; how it was run: as §2
Rattus norvegicus [15] = assay: Maximum increase in dP/dt recorded in mmHg/s at the dose 0.1 mg/kg administered intravenously in rat.; type: functional; settings: route intravenous; how it was run: as §1

Row | Structure (SMILES) | ED1.5 (Felis catus [2]) [mg/kg] | ED1.5 (Rattus norvegicus [3]) [mg/kg] | ED1.5 (Canis familiaris [4]) [mg/kg] | other results
1 | CCOC(=O)C1(C)C(=O)Nc2cc3[nH]c(-c4ccncc4)nc3cc21 (configuration not stated) | 0.25 | 0.09 | 0.64 | Max (Rattus norvegicus [1]): 4200 mmHg/s; Max (Canis familiaris [5]): >3.6; Max (Felis catus [6]): 3700 mmHg/s
2 | CC1(C)C(=O)Nc2cc3[nH]c(Cc4ccncc4)nc3cc21 | 0.6 | 1.14 |  | Max (Felis catus [7]): 3800 mmHg/s; Max (Rattus norvegicus [8]): 4100 mmHg/s
3 | CC1(C(=O)NN)C(=O)Nc2cc3[nH]c(-c4ccncc4)nc3cc21 (configuration not stated) |  | >10 |  | 
4 | CC1(C)C(=O)Nc2cc3[nH]c(CCc4ccncc4)nc3cc21 |  | >10 |  | 
5 | O=C1Nc2cc3[nH]c(-c4ccncc4)nc3cc2C12CCCC2 | 0.08 | 0.2 | 0.77 | Max (Rattus norvegicus [1]): 3300 mmHg/s; Max (Canis familiaris [5]): 2.2; Max (Felis catus [9]): 2800 mmHg/s
6 | CCC1C(=O)Nc2cc3[nH]c(-c4cccnc4)nc3cc21 (configuration not stated) | 0.15 | 0.39 |  | Max (Felis catus [9]): 2300 mmHg/s; Max (Rattus norvegicus [8]): 4000 mmHg/s
7 | CC1C(=O)Nc2cc3[nH]c(-c4ccncc4)nc3cc21 (configuration not stated) | 0.01 | 0.02 | 0.58 | Max (Rattus norvegicus [10]): 4400 mmHg/s; Max (Canis familiaris [5]): 1.7; Max (Felis catus [11]): 2500 mmHg/s
8 | CC1(C)C(=O)Nc2cc3[nH]c(-c4cc[n+]([O-])cc4)nc3cc21 |  | 0.03 | 0.44 | Max (Rattus norvegicus [10]): 4900 mmHg/s; Max (Canis familiaris [12]): 1800 mmHg/s
9 | CC1(C)C(=O)Nc2cc3[nH]c(-c4ccccn4)nc3cc21 | 0.23 | 0.96 | 1.11 | Max (Rattus norvegicus [1]): 2400 mmHg/s; Max (Canis familiaris [5]): 1.7; Max (Felis catus [6]): 2700 mmHg/s
10 | O=C1Nc2cc3[nH]c(-c4ccncc4)nc3cc2C1C1CCCC1 (configuration not stated) |  | >10 |  | 
11 | CCCCc1ccc(-c2nc3cc4c(cc3[nH]2)C(C)(C)C(=O)N4)nc1 |  | >3 |  | 
12 | CC1(C)C(=O)Nc2cc3[nH]c(-c4ccnc(O)c4)nc3cc21 | 0.21 | 0.87 |  | Max (Felis catus [9]): 2400 mmHg/s; Max (Rattus norvegicus [8]): 3400 mmHg/s
13 | Cc1ccc(-c2nc3cc4c(cc3[nH]2)C(C)(C)C(=O)N4)cn1 |  | >3 |  | 
14 | Cc1cc(-c2nc3cc4c(cc3[nH]2)C(C)(C)C(=O)N4)ccn1 | 0.03 | 0.29 | 0.51 | Max (Rattus norvegicus [10]): 2500 mmHg/s; Max (Felis catus [11]): 2700 mmHg/s; Max (Canis familiaris [13]): 1800 mmHg/s
15 | CC1(C)C(=O)Nc2cc3[nH]c(/C=C/c4cccnc4)nc3cc21 |  | 1.21 |  | Max (Rattus norvegicus [8]): 4300 mmHg/s
16 | CCC1(CC)C(=O)Nc2cc3[nH]c(-c4ccncc4)nc3cc21 |  | >3 |  | Max (Rattus norvegicus [8]): 1900 mmHg/s
17 | CC1(C)C(=O)Nc2cc3[nH]c(-c4ccnc(Cl)c4)nc3cc21 | 0.07 | 0.07 |  | Max (Rattus norvegicus [10]): 3900 mmHg/s
18 | COc1nc(C)ccc1-c1nc2cc3c(cc2[nH]1)C(C)(C)C(=O)N3 |  | >10 |  | 
19 | CC(C)CC1C(=O)Nc2cc3[nH]c(-c4ccncc4)nc3cc21 (configuration not stated) |  | >3 |  | 
20 | CCC1C(=O)Nc2cc3[nH]c(-c4ccncc4)nc3cc21 (configuration not stated) | 0.04 | 0.06 | 0.09 | Max (Felis catus [14]): 2500 mmHg/s; Max (Rattus norvegicus [1]): 4500 mmHg/s; Max (Canis familiaris [13]): 2300 mmHg/s
21 | CC(C)C1C(=O)Nc2cc3[nH]c(-c4ccncc4)nc3cc21 (configuration not stated) |  | >3 |  | Max (Rattus norvegicus [8]): 2200 mmHg/s
22 | CC1(C)C(=O)Nc2cc3[nH]c(-c4cccnc4)nc3cc21 | 0.02 | 1 | 0.51 | Max (Felis catus [14]): 3500 mmHg/s; Max (Rattus norvegicus [1]): 3500 mmHg/s; Max (Canis familiaris [5]): 2.5
23 | CC1C(=O)Nc2cc3[nH]c(-c4cccnc4)nc3cc21 (configuration not stated) | 0.03 | 0.06 | 0.08 | Max (Felis catus [14]): 2300 mmHg/s; Max (Rattus norvegicus [1]): 4600 mmHg/s; Max (Canis familiaris [13]): 2400 mmHg/s
24 | CC1(C)C(=O)Nc2cc3[nH]c(-c4ccncc4)nc3cc21 [ADIBENDAN] | 0.01 | 0.01 | 0.2 | Max (Rattus norvegicus [15]): 3700 mmHg/s; Max (Felis catus [14]): 2000 mmHg/s; Max (Canis familiaris [13]): 2000 mmHg/s
25 | Cc1[nH]c(=O)c(C#N)cc1-c1ccncc1 [MILRINONE] | 0.13 | 0.14 | 0.4 | Max (Felis catus [7]): 3000 mmHg/s; Max (Canis familiaris [13]): 2000 mmHg/s; Max (Rattus norvegicus [8]): 3400 mmHg/s
